Columns and labels:
[1] = Plasma concentration in healthy human at […], po after 12 hrs; type: ADME, organism-based; set-up: route oral
How it was run: (§1)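 Healthy nonsmoking Japanese men, 20-45 y, given one oral 400 mg suspension dose. Blood drawn at 0-72 h, spun at 1,600 × g for 10 min at 4°C, plasma kept at −20°C. Drug measured by validated LC/MS/MS, linear 0.005-5 μg/ml. Values are mean ± SD, n = 28. Cmax, Tmax and t1/2,z are model-independent; AUC0-24 by trapezoidal method.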

Homo sapiens [2] = test: Toxicity in healthy human assessed as eosinophil count in bronchoalveolar fluid at 400 mg, po administered as single dose after 10 hrs; conditions: in vivo
[3] = Ratio of AUC (0 to 24 hrs) in […] healthy epithelial lining fluid to MIC90 for Moraxella catarrhalis; type: functional
[4] = Ratio of drug level in alveolar macrophages to plasma in healthy human at 400 mg, po administered as single dose after 2 hrs
Homo sapiens [5] = test: Toxicity in healthy human assessed as eosinophil count in bronchoalveolar fluid at 400 mg, po administered as single dose after 24 hrs; conditions: in vivo
[6] = Plasma concentration in healthy human at […], po after 2 hrs; type: ADME, organism-based; set-up: route oral; how it was run: as §1
[7] = Plasma concentration in healthy human at […], po after 6 hrs; type: ADME, organism-based; set-up: route oral; how it was run: as §1
[8] = Ratio of drug level in alveolar macrophages to plasma in healthy human at 400 mg, po administered as single dose after 10 hrs
[9] = Ratio of drug level in alveolar macrophages to plasma in healthy human at 400 mg, po administered as single dose after 12 hrs
Homo sapiens [10] = test: Toxicity in healthy human assessed as lymphocytes count in bronchoalveolar fluid at […], po administered as single dose after 6 hrs; type: organism-based, Lung; set-up: route oral; conditions: in vivo
How it was run: (§2)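 Healthy Japanese male never-smokers, aged 20 to 45 years with normal BMI, got one open-label oral 400 mg suspension dose. Four subjects per time group had one fiber-optic bronchoscopic BAL at the assigned post-dose time. The first aliquot was discarded and the last three were pooled. BAL fluid was held on ice and spun at 400 × g for 5 min at 4°C. Pellet cells were counted by hemocytometer, with a differential count on a stained cytocentrifuge preparation.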

Homo sapiens [11] = test: Toxicity in healthy human assessed as alveolar macrophage count in bronchoalveolar fluid at 400 mg, po administered as single dose after 6 hrs; conditions: in vivo
[12] = Tmax in epithelial lining fluid of healthy human at 400 mg, po administered as single dose
Homo sapiens [13] = test: Toxicity in healthy human assessed as eosinophil count in bronchoalveolar fluid at 400 mg, po administered as single dose after 12 hrs; conditions: in vivo
[14] = AUC (0 to 24 hrs) in plasma of healthy human at 400 mg, po administered as single dose by linear trapezoidal method
Homo sapiens [15] = test: Toxicity in healthy human assessed as alveolar macrophage count in bronchoalveolar fluid at 400 mg, po administered as single dose after 4 hrs; conditions: in vivo
Homo sapiens [16] = test: Toxicity in healthy human assessed as alveolar macrophage count in bronchoalveolar fluid at 400 mg, po administered as single dose after 2 hrs; conditions: in vivo
[17] = Cmax in plasma of healthy human at 400 mg, po administered as single dose
Homo sapiens [18] = test: Toxicity in healthy human assessed as lymphocytes count in bronchoalveolar fluid at […], po administered as single dose after 12 hrs; type: organism-based, Lung; set-up: route oral; conditions: in vivo; how it was run: as §2
[19] = Ratio of drug level in alveolar macrophages to plasma in healthy human at 400 mg, po administered as single dose after 8 hrs
[20] = AUC (0 to 24 hrs) in epithelial lining fluid of healthy human at 400 mg, po administered as single dose by linear trapezoidal method
[21] = Drug level in alveolar macrophages of healthy human at […], po administered as single dose after 12 hrs; type: ADME, organism-based, Macrophage; set-up: route oral; conditions: read-out: Drug uptake
How it was run: (§3)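 One oral 400 mg suspension dose; four volunteers lavaged at each time (2-24 h). Cell pellet from the pooled 2nd-4th aspirates was counted (hemocytometer, stained cytospin differential). Drug in cell suspension measured by HPLC, divided by AM volume assuming 2.42 μl/10^6 cells. Cmax and Tmax are model-independent, based on mean concentrations at each time.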

[22] = Drug level in epithelial lining fluid of healthy human at […], po administered as single dose after 4 hrs; type: ADME, organism-based; set-up: route oral; conditions: read-out: Drug uptake
How it was run: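 Four healthy male volunteers per BAL time (2-24 h) after one oral 400 mg suspension dose. Single bronchoscopic lavage; first aliquot discarded, next three pooled. Supernatant separated at 400 × g, 5 min, 4°C, and drug assayed by LC/MS/MS. ELF level = CBAL × urea plasma/urea BAL, with urea corrected for blood contamination via RBC ratio. PK parameters are model-independent, based on the mean concentration at each time.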

[23] = Drug level in alveolar macrophages of healthy human at […], po administered as single dose after 6 hrs; type: ADME, organism-based, Macrophage; set-up: route oral; conditions: read-out: Drug uptake; how it was run: as §3
[24] = Tmax in alveolar macrophages of healthy human at 400 mg, po administered as single dose
[25] = Plasma concentration in healthy human at […], po after 24 hrs; type: ADME, organism-based; set-up: route oral; how it was run: as §1
[26] = Drug level in alveolar macrophages of healthy human at […], po administered as single dose after 10 hrs; type: ADME, organism-based, Macrophage; set-up: route oral; conditions: read-out: Drug uptake; how it was run: as §3
[27] = Cmax in epithelial lining fluid of healthy human at 400 mg, po administered as single dose
[28] = Ratio of AUC (0 to 24 hrs) in plasma of healthy human to MIC90 for Streptococcus pneumoniae; type: functional
Homo sapiens [29] = test: Toxicity in healthy human assessed as lymphocytes count in bronchoalveolar fluid at […], po administered as single dose after 2 hrs; type: organism-based, Lung; set-up: route oral; conditions: in vivo; how it was run: as §2
[30] = Terminal-phase half-life in plasma of healthy human at 400 mg, po administered as single dose; conditions: read-out: beta t1/2 (converted)
Homo sapiens [31] = test: Toxicity in healthy human assessed as neutrophil count in bronchoalveolar fluid at […], po administered as single dose after 12 hrs; type: organism-based, Lung; set-up: route oral; conditions: in vivo; how it was run: as §2
[32] = Ratio of drug level in epithelial lining fluid to plasma in healthy human at […], po administered as single dose after 6 hrs; type: ADME, organism-based; set-up: route oral
How it was run: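 For each subject, ELF or AM drug level after the single oral 400 mg dose is divided by the plasma level sampled at the BAL time (2-24 h). Ratios are summarized per four-subject group.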

[33] = Terminal-phase half-life in epithelial lining fluid of healthy human at 400 mg, po administered as single dose; conditions: read-out: beta t1/2 (converted)

- concentration at 12 h [1]: 424 ng/mL
- Kp at 2 h [4]: 93
- concentration at 2 h [6]: 646 ng/mL
- concentration at 6 h [7]: 540 ng/mL
- Kp at 10 h [8]: 260
- Kp at 12 h [9]: 406
- Tmax [12]: 2 h
- AUC(0-t) at 24 h [14]: 10.5 µg·h/mL
- Cmax [17]: 687 ng/mL
- Kp at 8 h [19]: 283
- AUC(0-t) at 24 h [20]: 212 µg·h/mL
- concentration at 12 h [21]: 176000 ng/mL
- concentration at 4 h [22]: 13700 ng/mL
- concentration at 6 h [23]: 100000 ng/mL
- Tmax [24]: 12 h
- concentration at 24 h [25]: 315 ng/mL
- concentration at 10 h [26]: 108000 ng/mL
- Cmax [27]: 16800 ng/mL
- half-life [30]: 17.5 h
- Kp at 6 h [32]: 27
- half-life [33]: 14.8 h
Structure (SMILES): CC[C@H]1OC(=O)[C@H](C)C(=O)[C@H](C)[C@@H](O[C@@H]2O[C@H](C)C[C@H](N(C)C)[C@H]2O)[C@@]2(C)C[C@@H](C)/C(=N\C(C)=O)[C@H](C)[C@@H](OC/C(=N\OCc3ccc(-n4cccn4)nc3)CO2)[C@]1(C)O [MODITHROMYCIN]
- Activity (Homo sapiens [2]): 0.1%
- RatioAUC/MIC [3]: 424.8
- Activity (Homo sapiens [5]): 0%
- Activity (Homo sapiens [10]): 13%
- Activity (Homo sapiens [11]): 86.9%
- Activity (Homo sapiens [13]): 0.9%
- Activity (Homo sapiens [15]): 87.1%
- Activity (Homo sapiens [16]): 84.8%
- Activity (Homo sapiens [18]): 13.3%
- RatioAUC/MIC [28]: 83.6
- Activity (Homo sapiens [29]): 15.3%
- Activity (Homo sapiens [31]): 0%
